OX1R antag-1: human HCRTR1 antagonism. O43613. CHO/OX1R cells, Fluo-8 calcium fluorescence, orexin A. inhibition, % at 5 µM. hit rate 0.43% among 330,000;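 active = inhibition above its plate's threshold, mean inhibition of all tested compounds on the plate plus 3 SD, cut at about 37% in these data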;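 note: 0% = orexin A challenge wells and 100% = SB-334867-A antagonist wells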
Target sequence (O43613 whole entry, looked up): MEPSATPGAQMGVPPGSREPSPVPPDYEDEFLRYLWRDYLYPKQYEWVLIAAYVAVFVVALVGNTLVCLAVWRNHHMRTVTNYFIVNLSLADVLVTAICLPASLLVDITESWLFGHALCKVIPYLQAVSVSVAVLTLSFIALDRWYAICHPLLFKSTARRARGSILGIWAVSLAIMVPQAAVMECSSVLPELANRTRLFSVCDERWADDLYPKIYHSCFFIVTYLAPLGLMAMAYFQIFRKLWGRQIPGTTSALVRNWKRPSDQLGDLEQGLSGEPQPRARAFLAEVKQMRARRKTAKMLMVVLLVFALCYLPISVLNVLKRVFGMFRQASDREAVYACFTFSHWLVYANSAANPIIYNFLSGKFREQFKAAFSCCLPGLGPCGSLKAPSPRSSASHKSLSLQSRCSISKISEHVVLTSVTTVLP
OX1R antag-2: OX1R (human) antagonism. AID 485270. OX1R-expressing cells, FRET antagonist read-out. O43613. hit rate 1.8% among 330,000. inhibition, % at 6.6 µM; in the data active = inhibition mostly above about 38%, no sharp cut-off; inactive = mostly below about 40%;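 note: 0% = agonist challenge alone and 100% = reference antagonist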
TAAR1 antagonist: antagonists of human TAAR1; hit rate 1.5% among 360,000; Q96RJ0; inhibition, % at 3 µM; CHO RD-HGA16 TAAR1, Fluo-8 calcium fluorescence, antagonist; AID 624466;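 active = inhibition above a per-plate cutoff, the mean inhibition of test compounds on that plate plus 3 SD, cut at about 49% in these data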;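 note: 0% = DMSO plus EC80 beta-PEA response and 100% = DMSO alone without agonist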
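Assay system: CHO-derived RD-HGA16 cells stably expressing human TAAR1 plus Gα16. Timing: 140 s kinetic read after compound, 140 s after agonist. Technique: kinetic Fluo-8 calcium fluorescence measurement. Measure: % inhibition of agonist calcium response.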
TAAR1 agonist: human TAAR1 agonism. hit rate 0.99% among 360,000. Q96RJ0. AID 624467. activation, % at 3 µM. CHO RD-HGA16 TAAR1, Fluo-8 calcium fluorescence; vehicle wells 0%, saturating PEA agonist 100%;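 active = activation above the mean activation of all test compounds in the run plus 3 SD, cut at about 38% in these data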
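Assay system – CHO-derived RD-HGA16 cells with stable Gα16 and human TAAR1 · Compound dosing – one-point dosing at 3 µM (nominal) · Incubation – 17-24 h seeding, 75 min 37 °C dye, 30 min RT · Measured by – kinetic Fluo-8 calcium fluorescence · Control set – DMSO vehicle as 0%, PEA at EC100 as 100% · Repeats – single well for each compound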
GPR7 antag: antagonists of human GPR7 (neuropeptides B/W receptor 1) | P48145 | GPR7-expressing cells, fluorescence antagonist assay | inhibition, % at 4.4 µM | hit rate 1.1% among 290,000; in the data active = inhibition above about 16%, passing the limit was not always enough;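 note: cells stimulated with the agonist NPW; 0% = agonist with vehicle and 100% = vehicle without agonist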
Target sequence (P48145 whole entry, looked up): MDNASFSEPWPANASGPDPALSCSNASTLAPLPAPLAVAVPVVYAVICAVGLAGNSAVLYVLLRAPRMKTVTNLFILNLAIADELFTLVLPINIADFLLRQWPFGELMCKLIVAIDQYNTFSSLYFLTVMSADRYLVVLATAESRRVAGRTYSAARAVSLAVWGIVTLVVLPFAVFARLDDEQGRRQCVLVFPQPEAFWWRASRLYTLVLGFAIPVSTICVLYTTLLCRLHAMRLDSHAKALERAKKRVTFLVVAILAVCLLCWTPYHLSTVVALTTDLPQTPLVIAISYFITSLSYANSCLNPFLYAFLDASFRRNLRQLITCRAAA
CHO parental Ca: counter-screen: ATP calcium response change in parental CHO cells; inhibition, % at 5.6 µM; hit rate 0.63% among 330,000; AID 463079; parental CHO-K1, ATP-induced calcium, Fluo-8 fluorescence;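 active = inhibition above that plate's mean sample inhibition plus 3 SD, cut at about 26% in these data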;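 note: 0% = ATP-challenged DMSO wells and 100% = DMSO wells without ATP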
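material = parental CHO cells | also added = ATP as calcium-mobilizing challenge | dosing = single point at 5.6 µM | detection = intracellular calcium via Fluo-8 no-wash fluorescent dye | read-out = % inhibition | benchmarks = low control ATP plus DMSO, high control DMSO only | repeats = one well per compound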
GPR7 antag cf: confirmation of human GPR7 antagonists; shares compounds with GPR7 antag; GPR7-expressing cells, calcium fluorescence antagonist mode; inhibition, % at 4.4 µM; hit rate 52% among 2,400; AID 1952; in the data active = inhibition above about 24%;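 note: stimulated with the GPR7 agonist NPW; 0% = agonist plus vehicle and 100% = vehicle alone without agonist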
MCHR1 antagonist: antagonizes human MCHR1, a GPR7 antagonist counter-screen | shares compounds with GPR7 antag | MCHR1-expressing cells, fluorescence antagonist assay | inhibition, % at 4.4 µM | hit rate 62% among 2,400 | AID 2148; in the data active = inhibition above about 22%;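 note: 0% = vehicle with agonist and 100% = vehicle without agonist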
OX1R Fluo8 conf: OX1R (human) antagonism, confirmed. shares compounds with OX1R antag-1. CHO/OX1R cells, orexin A calcium Fluo-8 fluorescence. inhibition, % at 5 µM. hit rate 38% among 1,100; in the data active = inhibition above about 29%;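 note: 0% = agonist challenge alone and 100% = reference antagonist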
CHO Ca counter: counter-screen: parental CHO calcium response change, triplicate. hit rate 9.3% among 1,100. inhibition, % at 5.6 µM. parental CHO-K1, ATP-induced calcium, Fluo-8 fluorescence. shares compounds with OX1R antag-1;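 active = inhibition above a per-plate limit, the mean inhibition of that plate's test compounds plus 3 SD, cut at about 25% in these data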;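 note: 0% = ATP challenge with DMSO and 100% = DMSO without ATP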
OX1R HTRF conf: confirmation of human orexin 1 receptor antagonists, HTRF format; OX1R-expressing cells, HTRF antagonist assay; shares compounds with OX1R antag-2; hit rate 49% among 1,800; inhibition, % at 6.6 µM; in the data active = inhibition above about 55%;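 note: CHO cells expressing OX1R stimulated with orexin A at about EC80; 0% = agonist challenge alone and 100% = reference antagonist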
CHO-K1 HTRF cnt: counter-screen: parental CHO-K1 HTRF response. shares compounds with OX1R antag-2. inhibition, % at 6.6 µM. AID 493232. hit rate 48% among 1,800. parental CHO-K1 cells, HTRF counterscreen; in the data active = inhibition above about 17%;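 note: 0% = agonist challenge with vehicle and 100% = vehicle alone without agonist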
* = called active by the depositor; . = no result shown. Rows were chosen to be rich in hits. Some 4.5% of all compounds tested hit in one or more screens of this group.

SMILES	OX1R antag-1	OX1R antag-2	TAAR1 antagonist	TAAR1 agonist	GPR7 antag	CHO parental Ca	GPR7 antag cf	MCHR1 antagonist	OX1R Fluo8 conf	CHO Ca counter	others
O=C1C2C3c4ccccc4C(c4ccccc43)C2c2nc3ccccc3n21 (stereo unspecified)	-29	17	45	19	22*	-19	8	32*	.	.
O=C(Nc1csc([N+](=O)[O-])c1)Nc1ccccc1Cl	35	44	23	10	41*	3	51*	62*	1	42*
Cc1ccn(C(=O)c2ccc(NC(=O)CC(C)C)cc2)n1	-8	14	-13	1	10	-2	.	.	.	.
COc1cc(/C=C(\C#N)c2nc3ccccc3o2)ccc1O	34	17	51*	58*	26*	23	36*	46*	56*	56*
COc1ccccc1C(=O)Nc1ccc2c(C)cc(=O)oc2c1	-24	8	2	0	42*	-14	14	11	.	.
CCCCc1c(-c2ccc(F)cc2F)ncn1CCc1ccccc1OC	.	.	38	6	.	.	.	.	.	.
COCCCNC(=O)[C@@H](Cc1ccccc1)NC(=O)[C@H]1O[C@@H](n2ccc(=O)[nH]c2=O)[C@H](O)[C@@H]1O	.	.	-6	0	.	.	.	.	.	.
Cc1noc(C)c1COc1ccc(C(=O)OCC(N)=O)cc1	-13	8	0	4	-1	-4	.	.	.	.
O=C(c1ccccc1)c1c2c(cc3sc4ccccc4[n+]13)-c1cccc3cccc-2c13	45	12	9	8	21*	29	18	32*	36*	37*
C=CCN(C)CC/C=C1\c2ccccc2CSc2ccccc21	-14	12	10	26	0	-11	.	.	.	.
CC1CCC(C(C)C)C(OC(=O)C[n+]2cc(-c3ccc(Cl)cc3)n3c2CCC3)C1 (stereo unspecified)	-24	102*	-19	5	28*	-6	38*	51*	.	.	OX1R HTRF conf=19;CHO-K1 HTRF cnt=4
CCOc1ccc(CCNC(=O)C2CCCN(S(=O)(=O)N3CCCCC3)C2)cc1OCC (stereo unspecified)	.	.	-13	-1	.	.	.	.	.	.
O=C(CNS(=O)(=O)c1ccc(Br)s1)NCCc1ccc(Cl)cc1	21	21	19	3	25*	-7	3	34*	-5	-3
CS(=O)(=O)N(CC(O)Cn1c2ccccc2c2ccccc21)c1ccccc1 (stereo unspecified)	27	49*	39	16	28*	13	35*	34*	36*	-2	OX1R HTRF conf=44;CHO-K1 HTRF cnt=3
O=C(O)c1ccc(NC2=C(Cl)C(=O)c3ccccc3C2=O)cc1	12	84*	-4	0	50*	13	18	35*	.	.	OX1R HTRF conf=70*;CHO-K1 HTRF cnt=34*
C/C(=C\c1ccccc1)CN1CCN(C(C)C)C(CCO)C1 (stereo unspecified)	-9	8	-2	0	-14	-12	.	.	.	.
C=CCOc1cccc(C(=O)/C=C2/C(=O)Nc3ccccc32)c1	35	14	24	2	43*	19	65*	81*	21	19
COc1ccc(OCC(=O)Nc2cc(S(=O)(=O)N3CCCCC3)ccc2OC)cc1	-21	17	-35	-1	.	2	.	.	.	.
C/C(=N/NS(=O)(=O)c1ccc(C)cc1)c1c(O)c2ccccc2oc1=O	-21	5	-26	5	-8	-10	.	.	.	.
CC(=O)Nc1ccc(/C=N\NC(=O)CNS(=O)(=O)c2ccc([N+](=O)[O-])cc2)cc1	1	35	11	0	12	-1	.	.	.	.
CCOC(=O)c1c(-c2ccc(-c3ccccc3)cc2)csc1NC(=O)CNCCN(C)C	31	8	23	15	34*	16	60*	75*	36*	12
O=C(O)c1ccccc1NC(c1ccccc1)c1ccc(Cl)cc1 (stereo unspecified)	-17	16	-22	-4	-8	-14	.	.	.	.
S=C(NCc1cccnc1)Nc1cccc2ccccc12	33	13	10	1	-3	-7	.	.	-1	-5
CC(=O)Oc1cccc(N2C(=O)c3cccc4c([N+](=O)[O-])ccc(c34)C2=O)c1	28	115*	22	4	60*	18	54*	36*	.	.	OX1R HTRF conf=99*;CHO-K1 HTRF cnt=72*
N=c1c(C(=O)NCCc2ccccc2)cc2c(=O)n3ccccc3nc2n1CC1CCCO1 (stereo unspecified)	-26	88*	-13	-2	48*	-21	34*	20	.	.	OX1R HTRF conf=83*;CHO-K1 HTRF cnt=62*
SMILES	OX1R antag-1	OX1R antag-2	TAAR1 antagonist	TAAR1 agonist	GPR7 antag	CHO parental Ca	GPR7 antag cf	MCHR1 antagonist	OX1R Fluo8 conf	CHO Ca counter	others
Cc1nc(NCCO)c(C#N)c2c1COC(C)(C)C2	2	4	12	7	26*	-8	-21	-5	.	.
CCOC(=O)/C(=C\C=C1/Sc2ccccc2N1CC)C(C)=O	42	43	16	17	28*	34	19	36*	34*	35*
CCCCCc1ccc(OCCCC[n+]2ccc(C)cc2)c(CCCCC)c1	40*	14	-11	35	24*	21	70*	79*	16	11
Cc1ccc(Cl)cc1N1CCN(C(=O)c2ccc3c(c2)CCN3S(C)(=O)=O)CC1	31	16	12	4	29*	13	25*	17	-2	-5
CC(=O)c1c(C)[nH]c(C(=O)CN2CCN(S(=O)(=O)c3ccc(C(C)C)cc3)CC2)c1C	38	2	36	10	.	-17	.	.	7	9
Fc1ccc2c(c1)Sc1ccc(Cl)cc1CC2N1CCN(CCC2OCCO2)CC1 (stereo unspecified)	38	6	8	5	.	16	.	.	8	-2
COc1ccc(OCC(=O)Nc2ccccc2C(=O)NC2CC2)cc1	-8	5	18	13	.	9	.	.	.	.

Bioassay records (PubChem)
